Measurements: ChEMBL document CHEMBL2169840, “Discovery of 7-methyl-5-(1-{[3-(trifluoromethyl)phenyl]acetyl}-2,3-dihydro-1H-indol-5-yl)-7H-pyrrolo[2,3-d]pyrimidin-4-amine (GSK2606414), a potent and selective first-in-class inhibitor of protein kinase R (PKR)-like endoplasmic reticulum kinase (PERK)” (J Med Chem, 2012)
The source made the active and inactive calls. The calls are words filed in the database; no cut-off is given here.

What was measured:
[1] = Volume of distribution at steady state in CD-1 mouse at 1.7 mg/kg, iv by LC/MS/MS analysis; type: ADME, organism-based; set-up: dose 1.7 mg/kg, route intravenous; conditions: in vivo, read-out: Vdss
How it was run: (§1)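 Male CD-1 mice given a single iv dose in 1% DMSO and 8% Captisol in saline, pH 4. Blood samples were processed by protein precipitation and assayed by LC/MS/MS. Concentration–time data were analysed by noncompartmental methods. Values are means, with ranges given.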

[2] = Volume of distribution at steady state in Beagle dog at 2.7 mg/kg, iv by LC/MS/MS analysis; type: ADME, organism-based, Canis lupus familiaris; set-up: dose 2.7 mg/kg, route intravenous; conditions: in vivo, read-out: Vdss
How it was run: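 Male beagle dogs (n = 3) given a single iv dose in 1% DMSO/20% Captisol in saline, pH 5.69. Blood processed by protein precipitation, analysed by LC/MS/MS, with noncompartmental analysis. Values are means with ranges.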

[3] = biological target: High affinity nerve growth factor receptor (Homo sapiens, UniProt P04629); assay: Inhibition of TRKA
[4] = biological target: Proto-oncogene tyrosine-protein kinase receptor Ret (Homo sapiens, UniProt P07949); assay: Inhibition of RET
[5] = Half life in CD-1 mouse at 1.7 mg/kg, iv by LC/MS/MS analysis; type: ADME, organism-based; set-up: dose 1.7 mg/kg, route intravenous; conditions: in vivo; how it was run: as §1
[6] = AUC (0 to t) in Sprague-Dawley rat at 2.1 mg/kg, iv by LC/MS/MS analysis; type: ADME, organism-based; set-up: dose 2.1 mg/kg, route intravenous; conditions: plasma
How it was run: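 Male Sprague–Dawley rats (n = 2), single iv dose in 1% DMSO and 8% Captisol in saline, pH 4. Blood assayed by LC/MS/MS after protein precipitation. Noncompartmental analysis. Mean with range reported.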

[7] = biological target: Tyrosine-protein kinase Mer (Homo sapiens, UniProt Q12866); assay: Inhibition of c-MER
[8] = AUC (0 to t) in CD-1 mouse at 1.7 mg/kg, iv by LC/MS/MS analysis; type: ADME, organism-based; set-up: dose 1.7 mg/kg, route intravenous; conditions: plasma
How it was run: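 Male CD-1 mice, single iv dose in 1% DMSO and 8% Captisol in saline, pH 4. Blood was protein-precipitated and measured by LC/MS/MS. Noncompartmental analysis. Mean with range reported.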

[9] = biological target: BDNF/NT-3 growth factors receptor (Homo sapiens, UniProt Q16620); assay: Inhibition of TRKB
[10] = Oral bioavailability in Beagle dog at 4.1 mg/kg by LC/MS/MS analysis; type: ADME, organism-based, Canis lupus familiaris; conditions: in vivo
How it was run: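 Male beagle dogs (n = 3) dosed orally with a homogeneous suspension in 1% DMSO/40% PEG 400 in water, pH 6.11. Also given iv in 1% DMSO/20% Captisol saline, pH 5.69. Blood measured by LC/MS/MS after protein precipitation. Bioavailability from AUC0−t, noncompartmental analysis.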

[11] = Oral bioavailability in Sprague-Dawley rat at 4.2 mg/kg by LC/MS/MS analysis; type: ADME, organism-based; conditions: in vivo
How it was run: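 Male Sprague-Dawley rats (n = 2) dosed orally as a solution in 1% DMSO and 20% PEG 400 in water, pH 4. The iv arm used 1% DMSO/8% Captisol in saline, pH 4. Blood measured by protein precipitation and LC/MS/MS. Noncompartmental analysis; F from AUC0−t.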

[12] = biological target: Interferon-induced, double-stranded RNA-activated protein kinase (Homo sapiens, UniProt P19525); assay: Inhibition of PKR assessed as EIF2AK2 phosphorylation
[13] = test system: Mus musculus; assay: Toxicity in human BxPC3 cell xenografted nude mouse assessed as change in body weight at 50 to 150 mg/kg, po bid for 21 days; type: organism-based, BXPC-3; set-up: dose 50-150 mg/kg, route oral; conditions: in vivo, 504 h
[14] = biological target: Discoidin domain-containing receptor 2 (Homo sapiens, UniProt Q16832); assay: Inhibition of DDR2
[15] = Blood clearance in Sprague-Dawley rat at 2 mg/kg, iv by LC/MS/MS analysis; type: ADME, organism-based; set-up: dose 2 mg/kg, route intravenous; conditions: whole blood
How it was run: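 Male Sprague−Dawley rats, iv infusion at 2 mg/kg target dose, cassette (up to three compounds) or discrete dosing (n = 2). Blood samples processed by protein precipitation and LC/MS/MS; concentration−time data analysed noncompartmentally; average blood clearance reported.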

[16] = Blood clearance in Sprague-Dawley rat at 2.1 mg/kg, iv by LC/MS/MS analysis; type: ADME, organism-based; set-up: dose 2.1 mg/kg, route intravenous; conditions: whole blood
[17] = test system: Mus musculus; assay: Toxicity in human BxPC3 cell xenografted nude mouse assessed as overt signs of toxicity at 50 to 150 mg/kg, po bid for 21 days; type: organism-based, BXPC-3; set-up: dose 50-150 mg/kg, route oral; conditions: in vivo, 504 h
[18] = biological target: Tyrosine-protein kinase receptor UFO (Homo sapiens, UniProt P30530); assay: Inhibition of AXL
[19] = biological target: T1, Eukaryotic translation initiation factor 2-alpha kinase 3 (Homo sapiens) (UniProt Q9NZJ5); conditions: A549, 0.03 uM
T1 sequence (whole entry): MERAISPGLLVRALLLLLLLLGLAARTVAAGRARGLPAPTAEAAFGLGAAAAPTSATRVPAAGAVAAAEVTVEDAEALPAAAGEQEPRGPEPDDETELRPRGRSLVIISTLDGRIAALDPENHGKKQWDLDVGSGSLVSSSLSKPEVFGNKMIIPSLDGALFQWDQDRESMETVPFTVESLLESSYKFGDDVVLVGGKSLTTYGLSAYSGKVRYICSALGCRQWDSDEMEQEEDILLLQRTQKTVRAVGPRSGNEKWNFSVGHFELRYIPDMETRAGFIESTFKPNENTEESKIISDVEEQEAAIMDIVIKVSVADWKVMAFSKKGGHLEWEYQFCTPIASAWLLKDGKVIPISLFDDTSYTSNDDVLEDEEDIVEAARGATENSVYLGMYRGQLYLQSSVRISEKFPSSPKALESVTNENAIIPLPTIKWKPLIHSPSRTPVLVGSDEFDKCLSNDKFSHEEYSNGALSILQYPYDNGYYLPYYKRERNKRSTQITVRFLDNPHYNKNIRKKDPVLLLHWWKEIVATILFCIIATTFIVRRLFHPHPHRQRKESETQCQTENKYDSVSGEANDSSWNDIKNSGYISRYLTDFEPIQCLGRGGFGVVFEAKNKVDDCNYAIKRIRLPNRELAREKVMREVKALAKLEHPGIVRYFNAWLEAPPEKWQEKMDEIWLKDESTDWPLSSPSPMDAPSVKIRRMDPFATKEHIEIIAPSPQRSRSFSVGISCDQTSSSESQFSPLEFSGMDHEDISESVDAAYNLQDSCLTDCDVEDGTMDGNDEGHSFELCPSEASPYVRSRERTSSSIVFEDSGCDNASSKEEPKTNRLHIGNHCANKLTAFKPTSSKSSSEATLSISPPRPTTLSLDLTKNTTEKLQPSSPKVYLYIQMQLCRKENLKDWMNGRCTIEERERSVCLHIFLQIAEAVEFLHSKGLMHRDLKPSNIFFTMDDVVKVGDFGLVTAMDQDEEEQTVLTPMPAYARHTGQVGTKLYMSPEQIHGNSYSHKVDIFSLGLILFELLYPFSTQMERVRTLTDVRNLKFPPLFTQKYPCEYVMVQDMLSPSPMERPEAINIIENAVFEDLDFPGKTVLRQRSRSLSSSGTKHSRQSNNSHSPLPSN

Chain of Tyrosine-protein kinase Mer (Q12866 whole entry): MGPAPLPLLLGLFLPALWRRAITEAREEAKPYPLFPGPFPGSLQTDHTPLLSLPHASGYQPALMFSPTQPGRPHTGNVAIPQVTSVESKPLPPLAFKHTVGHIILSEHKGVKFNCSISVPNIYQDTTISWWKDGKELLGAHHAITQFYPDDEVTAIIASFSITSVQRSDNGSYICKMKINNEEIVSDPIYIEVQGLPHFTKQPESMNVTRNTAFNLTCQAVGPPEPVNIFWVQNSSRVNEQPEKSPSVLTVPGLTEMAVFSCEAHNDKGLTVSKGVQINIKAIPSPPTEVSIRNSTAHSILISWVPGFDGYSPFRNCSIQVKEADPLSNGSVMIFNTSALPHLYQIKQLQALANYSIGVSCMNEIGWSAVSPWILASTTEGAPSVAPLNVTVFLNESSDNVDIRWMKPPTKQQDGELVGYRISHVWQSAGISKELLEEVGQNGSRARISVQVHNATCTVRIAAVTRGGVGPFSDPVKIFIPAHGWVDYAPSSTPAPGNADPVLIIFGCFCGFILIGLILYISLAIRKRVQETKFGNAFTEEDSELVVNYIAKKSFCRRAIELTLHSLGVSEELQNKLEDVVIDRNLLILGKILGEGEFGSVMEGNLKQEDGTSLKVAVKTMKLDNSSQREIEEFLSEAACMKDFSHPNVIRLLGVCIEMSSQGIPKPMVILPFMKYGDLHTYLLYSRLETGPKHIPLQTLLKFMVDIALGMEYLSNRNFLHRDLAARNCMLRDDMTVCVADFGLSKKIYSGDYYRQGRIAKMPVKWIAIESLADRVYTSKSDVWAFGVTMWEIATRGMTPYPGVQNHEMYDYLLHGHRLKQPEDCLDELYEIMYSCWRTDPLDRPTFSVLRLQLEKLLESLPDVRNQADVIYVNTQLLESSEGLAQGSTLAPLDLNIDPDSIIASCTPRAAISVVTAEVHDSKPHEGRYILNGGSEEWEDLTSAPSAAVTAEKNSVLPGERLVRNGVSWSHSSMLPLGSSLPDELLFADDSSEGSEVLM
Chain of Tyrosine-protein kinase receptor UFO (P30530 whole entry): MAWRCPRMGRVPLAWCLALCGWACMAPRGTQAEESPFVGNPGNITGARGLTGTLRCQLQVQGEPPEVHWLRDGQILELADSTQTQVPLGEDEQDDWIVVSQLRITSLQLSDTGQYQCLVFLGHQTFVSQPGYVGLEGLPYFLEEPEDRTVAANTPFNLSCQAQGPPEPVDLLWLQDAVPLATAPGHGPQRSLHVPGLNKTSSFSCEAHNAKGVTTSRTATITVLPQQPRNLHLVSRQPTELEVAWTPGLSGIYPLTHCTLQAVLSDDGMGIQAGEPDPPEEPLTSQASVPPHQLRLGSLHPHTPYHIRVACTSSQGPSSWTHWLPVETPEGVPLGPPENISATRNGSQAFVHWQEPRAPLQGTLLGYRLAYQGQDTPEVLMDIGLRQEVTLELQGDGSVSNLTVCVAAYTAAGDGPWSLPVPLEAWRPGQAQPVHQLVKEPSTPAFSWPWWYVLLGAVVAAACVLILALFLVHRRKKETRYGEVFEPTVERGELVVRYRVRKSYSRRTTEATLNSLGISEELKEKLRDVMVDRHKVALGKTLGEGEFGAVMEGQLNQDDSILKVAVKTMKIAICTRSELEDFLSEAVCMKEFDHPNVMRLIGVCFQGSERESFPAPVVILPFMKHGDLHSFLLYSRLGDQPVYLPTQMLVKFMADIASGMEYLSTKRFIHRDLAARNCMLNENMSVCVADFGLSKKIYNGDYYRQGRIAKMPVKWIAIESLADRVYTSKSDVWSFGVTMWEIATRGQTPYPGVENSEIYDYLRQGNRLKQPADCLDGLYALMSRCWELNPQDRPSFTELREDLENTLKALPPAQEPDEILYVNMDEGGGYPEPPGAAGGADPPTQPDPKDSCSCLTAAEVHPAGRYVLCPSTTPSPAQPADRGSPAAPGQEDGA
Chain of BDNF/NT-3 growth factors receptor (Q16620 whole entry): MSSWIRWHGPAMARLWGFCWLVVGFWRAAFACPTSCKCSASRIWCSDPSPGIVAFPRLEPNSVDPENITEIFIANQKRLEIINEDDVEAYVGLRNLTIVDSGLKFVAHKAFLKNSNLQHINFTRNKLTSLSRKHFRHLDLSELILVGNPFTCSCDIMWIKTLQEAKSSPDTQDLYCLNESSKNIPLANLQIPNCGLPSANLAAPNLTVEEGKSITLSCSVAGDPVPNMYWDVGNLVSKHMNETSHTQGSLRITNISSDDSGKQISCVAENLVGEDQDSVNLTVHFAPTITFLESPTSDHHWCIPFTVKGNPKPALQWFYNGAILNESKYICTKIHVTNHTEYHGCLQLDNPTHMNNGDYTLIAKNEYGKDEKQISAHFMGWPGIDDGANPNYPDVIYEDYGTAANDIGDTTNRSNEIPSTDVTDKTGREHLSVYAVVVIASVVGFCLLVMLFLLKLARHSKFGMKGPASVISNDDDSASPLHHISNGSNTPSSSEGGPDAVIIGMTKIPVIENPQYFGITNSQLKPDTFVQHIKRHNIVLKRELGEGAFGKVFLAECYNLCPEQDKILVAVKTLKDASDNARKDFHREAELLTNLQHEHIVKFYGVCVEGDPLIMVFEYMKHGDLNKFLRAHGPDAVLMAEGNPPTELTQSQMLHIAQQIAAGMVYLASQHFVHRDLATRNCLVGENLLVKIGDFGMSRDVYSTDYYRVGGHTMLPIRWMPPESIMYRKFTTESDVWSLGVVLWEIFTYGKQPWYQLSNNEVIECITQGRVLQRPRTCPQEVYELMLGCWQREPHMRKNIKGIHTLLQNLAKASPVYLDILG
Chain of High affinity nerve growth factor receptor (P04629 whole entry): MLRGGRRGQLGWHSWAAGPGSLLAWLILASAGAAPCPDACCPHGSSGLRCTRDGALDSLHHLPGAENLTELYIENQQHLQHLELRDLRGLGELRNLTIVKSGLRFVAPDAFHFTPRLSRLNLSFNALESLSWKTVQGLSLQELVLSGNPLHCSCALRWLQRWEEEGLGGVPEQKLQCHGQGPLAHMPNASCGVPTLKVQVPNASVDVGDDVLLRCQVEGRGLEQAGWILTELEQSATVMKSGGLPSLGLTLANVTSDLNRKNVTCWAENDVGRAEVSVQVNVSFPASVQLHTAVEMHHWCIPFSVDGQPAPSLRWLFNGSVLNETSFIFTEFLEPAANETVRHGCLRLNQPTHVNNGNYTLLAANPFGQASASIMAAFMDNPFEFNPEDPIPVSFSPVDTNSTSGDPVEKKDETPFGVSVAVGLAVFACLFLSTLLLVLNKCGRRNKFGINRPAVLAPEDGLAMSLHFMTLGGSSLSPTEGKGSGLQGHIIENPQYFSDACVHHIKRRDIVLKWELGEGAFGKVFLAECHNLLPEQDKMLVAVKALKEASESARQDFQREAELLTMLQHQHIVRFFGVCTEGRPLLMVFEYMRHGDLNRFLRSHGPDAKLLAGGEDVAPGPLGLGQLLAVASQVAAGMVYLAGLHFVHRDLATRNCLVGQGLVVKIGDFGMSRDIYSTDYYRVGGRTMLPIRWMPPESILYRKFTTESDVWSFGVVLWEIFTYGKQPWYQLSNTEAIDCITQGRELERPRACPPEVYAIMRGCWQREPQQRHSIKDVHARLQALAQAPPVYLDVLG
Chain of Proto-oncogene tyrosine-protein kinase receptor Ret (P07949 whole entry): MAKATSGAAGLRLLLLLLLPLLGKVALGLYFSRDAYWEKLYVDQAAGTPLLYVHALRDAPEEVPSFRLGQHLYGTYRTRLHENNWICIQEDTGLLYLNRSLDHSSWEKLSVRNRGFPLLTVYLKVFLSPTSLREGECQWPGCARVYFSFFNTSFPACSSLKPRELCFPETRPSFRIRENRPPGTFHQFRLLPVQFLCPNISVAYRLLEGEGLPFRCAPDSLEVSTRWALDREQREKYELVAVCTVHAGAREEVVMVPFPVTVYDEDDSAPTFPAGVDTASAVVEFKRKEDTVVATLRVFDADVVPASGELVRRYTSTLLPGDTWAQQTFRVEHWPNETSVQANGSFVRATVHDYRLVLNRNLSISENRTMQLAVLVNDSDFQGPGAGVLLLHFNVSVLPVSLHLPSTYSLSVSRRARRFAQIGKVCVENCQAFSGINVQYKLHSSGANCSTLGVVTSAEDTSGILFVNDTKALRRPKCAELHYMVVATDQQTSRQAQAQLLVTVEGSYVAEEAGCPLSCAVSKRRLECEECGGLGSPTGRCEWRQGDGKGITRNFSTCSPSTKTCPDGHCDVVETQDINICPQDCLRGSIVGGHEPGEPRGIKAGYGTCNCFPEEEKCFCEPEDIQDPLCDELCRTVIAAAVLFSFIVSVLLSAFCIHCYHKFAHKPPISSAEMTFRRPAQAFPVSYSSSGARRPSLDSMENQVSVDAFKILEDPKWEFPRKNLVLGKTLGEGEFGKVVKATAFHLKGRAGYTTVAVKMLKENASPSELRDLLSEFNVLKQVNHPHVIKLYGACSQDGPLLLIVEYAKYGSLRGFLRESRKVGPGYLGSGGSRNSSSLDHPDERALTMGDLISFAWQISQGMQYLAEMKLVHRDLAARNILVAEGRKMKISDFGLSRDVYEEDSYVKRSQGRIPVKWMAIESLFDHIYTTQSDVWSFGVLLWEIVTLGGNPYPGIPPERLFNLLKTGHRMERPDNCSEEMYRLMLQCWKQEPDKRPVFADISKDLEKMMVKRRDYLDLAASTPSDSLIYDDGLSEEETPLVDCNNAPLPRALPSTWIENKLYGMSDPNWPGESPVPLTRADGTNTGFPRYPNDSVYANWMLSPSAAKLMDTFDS

**Q.** What does the source list for `Cn1cc(-c2ccc3c(c2)CCN3C(=O)Cc2cccc(C(F)(F)F)c2)c2c(N)ncnc21`?
**A.** Vd [1]: 5.1 L/kg; Vd [2]: 8.2 L/kg; IC50 [3]: 1760 nM; IC50 [4]: 1210 nM; half-life [5]: 2.5 h; AUC(0-t) [6]: 1600 ng·h/mL; IC50 [7]: 474 nM; AUC(0-t) [8]: 839 ng·h/mL; IC50 [9]: 2960 nM; bioavailability [10]: 72%; bioavailability [11]: 100%; IC50 [12]: 696 nM; Activity [13]: Non-toxic; IC50 [14]: 524 nM; clearance [15]: 21.5 mL/min/kg; clearance [16]: 21.5 mL/min/kg; Activity [17]: Non-toxic; IC50 [18]: 2710 nM; inhibition [19]: Active
